High-throughput results: PubChem, The Scripps Research Institute Molecular Screening Center
This is a sample that favours compounds with a hit; in the whole collection about 1.8% have one here.
core dimer inh: blocks dimerization of HCV core protein; TR-FRET GST/Flag-core106 dimerization, 1536-well; inhibition, % at 5 µM; 300,000 tested, 0.33% active;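 active = inhibition above the mean of all tested compounds plus 3 SD, set per screening campaign, cut at about 45% in these data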
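Assay system: Tagged HCV core106 pair (GST and Flag) | Buffer or medium: KF-containing HEPES buffer, pH 7.45, DTT, CHAPS, BSA | Also added: Eu donor and XL665 acceptor anti-tag antibodies | Dosing: One concentration, 5 µM, in 0.5% DMSO | Timing: 4 h at 22.5 °C | Technique: TR-FRET 671 and 617 nm emission | Repeats: Singlicate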
LEDGF integ inh: blocks HIV-1 LEDGF/p75-dependent DNA integration; AID 743269; 370,000 tested, 0.64% active; inhibition, % at 3.7 µM; TR-FRET IN-LEDGF/p75 DNA integration, Eu/Cy5;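 active = inhibition above the screen-wide mean plus 3 SD, cut at about 13% in these data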;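 note: signal is the Cy5 over europium emission ratio at 671 and 618 nm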
MBD2 DNA inh: MBD2-methylated oligo binding inhibition; Q9UBB5; TR-FRET, MBD2 binding to methylated oligonucleotide; inhibition, % at 4.4 µM; 370,000 tested, 0.31% active; in the data active = inhibition above about 13%
TDP2 inh: TDP2 (human) inhibition, absorbance primary screen | O95551 | recombinant TDP2, T5PNP hydrolysis, p-nitrophenol absorbance 415 nm | inhibition, % at 12.8 µM | 370,000 tested, 0.34% active | AID 720702;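 active = inhibition above the mean of all tested compounds plus 3 SD, set per campaign, cut at about 25% in these data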
Target sequence (O95551 whole entry, looked up): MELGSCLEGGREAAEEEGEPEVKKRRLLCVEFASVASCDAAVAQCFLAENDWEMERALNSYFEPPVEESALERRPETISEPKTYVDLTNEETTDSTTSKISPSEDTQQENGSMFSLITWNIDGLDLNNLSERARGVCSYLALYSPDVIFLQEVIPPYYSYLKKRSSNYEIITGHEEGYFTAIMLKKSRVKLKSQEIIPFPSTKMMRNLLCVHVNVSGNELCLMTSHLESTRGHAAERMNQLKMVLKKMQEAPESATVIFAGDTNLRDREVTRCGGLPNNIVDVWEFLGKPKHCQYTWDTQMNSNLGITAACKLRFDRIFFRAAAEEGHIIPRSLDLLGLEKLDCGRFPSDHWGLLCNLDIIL
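System – recombinant human TDP2 · Amount – 120 nM TDP2 per well · Buffer or medium – Mg2+-containing Tris-HCl buffer, pH 7.5 · Reagent – T5PNP substrate, 5 mM · Dosing – 12.8 µM single point, 1% DMSO · Incubation – 2 h at 37 °C · Measured by – epi absorbance · Read-out basis – percent inhibition · Benchmarks – high control without enzyme, low control DMSO plus TDP2 · Repeats – singlicate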
UHRF1 MBD2 ctr: UHRF1 methyl-DNA binding inhibition | inhibition, % at 4.4 µM | UHRF1 binding to methylated oligo, TR-FRET | 370,000 tested, 0.75% active; in the data active = inhibition above about 21%;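 note: UHRF1 SRA domain binding a hemimethylated CpG hairpin DNA probe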
IN multimer act: activates HIV-1 integrase multimerization in LEDGF counter-screen; shares compounds with LEDGF integ inh; TR-FRET HIV-1 integrase multimerization, biochemical; activation, % at 7.7 µM; 2,000 tested, 17% active; AID 1053131; in the data active = activation above about 8.9%
TR-FRET interf: optically interferes with TR-FRET readout in LEDGF counter-screen; 2,000 tested, under 10 active; AID 1053135; inhibition, % at 7.7 µM; TR-FRET optical interference counterscreen, HIV-1 IN multimerization; shares compounds with LEDGF integ inh;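 active = inhibition above the mean over all tested compounds plus 3 SD, which no compound reached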
LEDGF integ conf: confirmation of HIV-1 LEDGF/p75-dependent integration inhibitors; inhibition, % at 3.7 µM; AID 1053136; shares compounds with LEDGF integ inh; TR-FRET LEDGF/p75-dependent HIV-1 integration, biochemical; 2,000 tested, 36% active; in the data active = inhibition above about 14%
Of the large screens only hits and unclear results are named; the others gave an inactive call (follow-up assays come after a bar, where shown).

Cc1ccccc1NC(=O)c1sc2nc3c(c(-c4ccco4)c2c1N)CCC3	LEDGF integ inh 46.1 | IN multimer act inactive | TR-FRET interf inactive | LEDGF integ conf inactive
COc1ccc(-c2nc3ccccc3c(=O)n2NC(=O)Cc2ccccc2)cc1	LEDGF integ inh 52 | IN multimer act inactive | TR-FRET interf inactive | LEDGF integ conf inactive
S=C(Nc1ccc(N2CCOCC2)cc1)Nc1ccc2nc(-c3ccco3)c(-c3ccco3)nc2c1	core dimer inh 83, LEDGF integ inh 27 | IN multimer act 18 | TR-FRET interf inactive | LEDGF integ conf 51
COc1ccc(-c2csc(NC(=O)c3ccccc3OC)c2C(=O)O)cc1OC	none
Cc1cc(O)c(CN(C)C)c2c1C(=O)/C(=C/c1ccco1)O2	LEDGF integ inh 26 | IN multimer act 11 | TR-FRET interf inactive | LEDGF integ conf 24
O=C1S/C(=C\C=C\c2ccco2)C(=O)N1c1ccc(O)cc1	core dimer inh 51, LEDGF integ inh 31 | IN multimer act 17 | TR-FRET interf inactive | LEDGF integ conf 28
CC(=O)Oc1ccc(N2C(=O)C3C(C2=O)C(C(=O)c2ccc(Cl)cc2)N2CCCC32)cc1 (configuration not stated)	none
Cc1ccc(N=Cc2cccc(O)c2O)c(C)c1	LEDGF integ inh 31 | IN multimer act inactive | TR-FRET interf inactive | LEDGF integ conf 75
O=C(c1ccccc1)c1cccc(NC(=O)c2ccc(Br)o2)c1	LEDGF integ inh 18 | IN multimer act inactive | TR-FRET interf inactive | LEDGF integ conf inactive
O=C(Cc1nnc(NC(=O)c2ccccc2)s1)N/N=C\c1ccc(O)c(O)c1	LEDGF integ inh 16 | IN multimer act 35 | TR-FRET interf inactive | LEDGF integ conf 50
CCOc1ccc(CCNC(=O)CN2C(=O)CCSc3ccccc32)cc1OCC	none
COc1ccc(-c2nc3ccc(Cl)cn3c2Cc2ccccc2C(F)(F)F)cc1OC	none (no result: core dimer inh)
O=C(CCCCCN1C(=O)C2C3C=CC(C3)C2C1=O)Nc1ccc(Cl)cc1 (configuration not stated)	none (no result: core dimer inh)
COc1ccc2nc(NC(=O)c3ccccc3C(=O)O)sc2c1	none
O=C(N/N=C/C=C/c1ccco1)C(O)c1ccccc1 (configuration not stated)	LEDGF integ inh 26 | IN multimer act inactive | TR-FRET interf inactive | LEDGF integ conf 26
COc1ccc(-c2c(Cc3ccccc3)nc(NC(=O)c3ccccc3)n2C)cc1	none (no result: core dimer inh)
COC(=O)CSc1ncnc2c1sc1nc(N3CCOCC3)c3c(c12)CCCC3	none
CCNC(=S)N(Cc1ccccc1)Cc1nc2ccccc2c(=O)[nH]1	LEDGF integ inh 69.6 | IN multimer act inactive | TR-FRET interf inactive | LEDGF integ conf inactive
CC(C)NC(=O)N(C)C[C@@H]1Oc2ccc(NC(=O)Nc3ccc(C(F)(F)F)cc3)cc2CC(=O)N([C@H](C)CO)C[C@@H]1C	LEDGF integ inh 14 (no result: core dimer inh) | IN multimer act inactive | TR-FRET interf inactive | LEDGF integ conf inactive
COc1ccc(Cn2c(NC(=O)c3ccccc3)nc(Cc3ccccc3)c2Cc2ccccc2)cc1	LEDGF integ inh 14 (no result: core dimer inh) | IN multimer act inactive | TR-FRET interf inactive | LEDGF integ conf 14
Cc1cccc(NC(=S)N(CCN(C)C)C(C)c2ccccn2)c1 (configuration not stated)	LEDGF integ inh 92 | IN multimer act inactive | TR-FRET interf inactive | LEDGF integ conf inactive
COc1ccc(S(=O)(=O)Nc2ccccc2)cc1	none
CC(C)C[C@H]1COc2cccc(N3CCCC3)c2S(=O)(=O)N1C	none (no result: core dimer inh)
COC(=O)C1CN(Cc2ccc(OC)cc2)CCS(=O)(=O)N1Cc1ccc(C(F)(F)F)cc1 (configuration not stated)	none (no result: core dimer inh)
COC(=O)[C@]12C[C@H](CC(=O)NCCc3ccccc3OC)C(=O)N(CCC3=CCCCC3)C1=C[C@H](C(C)C)O[C@@H]2C1CC1	none (no result: core dimer inh)
COc1cc(/C=C2/C(=O)N(c3ccccc3)N=C2C)ccc1OS(=O)(=O)c1ccccc1	none (no result: LEDGF integ inh, MBD2 DNA inh, TDP2 inh, UHRF1 MBD2 ctr)
O=C1C=C(Nc2cccc(O)c2)CC(c2ccco2)C1 (configuration not stated)	LEDGF integ inh 14 | IN multimer act inactive | TR-FRET interf inactive | LEDGF integ conf inactive
CCCC1CCC2(CC1)CCC2OC(=O)Nc1ccc(F)cc1 (configuration not stated)	none (no result: core dimer inh)
Cc1ccc(S(=O)(=O)Nc2cc(C(=O)N3CCOCC3)ccc2N2CCCCC2)cc1	LEDGF integ inh 25 | IN multimer act inactive | TR-FRET interf inactive | LEDGF integ conf inactive
O=C(OC12CCCN(C1)/C(=C/c1ccc(Cl)cc1)C2)c1ccc(F)cc1 (configuration not stated)	none (no result: core dimer inh)
COc1ccc(Nc2ncc(C(=O)O)c3ccccc23)cc1	none
S=c1[nH]nc(-c2cc(-c3ccco3)[nH]n2)n1-c1ccccc1Cl	LEDGF integ inh 13.6 | IN multimer act inactive | TR-FRET interf inactive | LEDGF integ conf 15.1
NC(=S)N=Nc1c(O)[nH]c2ccc(F)cc12	none
O=S(=O)(c1ccc(NC(=S)N/N=C/c2ccc(O)c(O)c2)cc1)N1CCOCC1	LEDGF integ inh 17.9 | IN multimer act inactive | TR-FRET interf inactive | LEDGF integ conf 14.1
COC(=O)c1ccc2nc(-c3ccc(C)cc3)c(Cc3ccccc3)n2c1	LEDGF integ inh 14 (no result: core dimer inh) | IN multimer act inactive | TR-FRET interf inactive | LEDGF integ conf inactive
Oc1ccc(N=Cc2ccc(OCc3ccccc3)cc2)cc1	LEDGF integ inh 34.3 | IN multimer act 21.9 | TR-FRET interf inactive | LEDGF integ conf 35.2
COC(=O)c1ccc(CN2C(=O)NC(CC(C)C)C2=O)cc1 (configuration not stated)	LEDGF integ inh 61, UHRF1 MBD2 ctr 25 | IN multimer act inactive | TR-FRET interf inactive | LEDGF integ conf inactive
CC(C)(C)NC(=O)NC(=O)CSc1ccc(S(=O)(=O)N2CCCCC2)cn1	LEDGF integ inh 20 (no result: core dimer inh) | IN multimer act inactive | TR-FRET interf inactive | LEDGF integ conf inactive
C=CC[C@@]1(c2ccc(Br)cc2OC)Oc2ccccc2-c2nccnc21	none (no result: core dimer inh)
Cc1c(-c2cccc(Cl)c2)nc2ccccc2c1C(=O)NC1CC1	LEDGF integ inh 21 (no result: core dimer inh) | IN multimer act inactive | TR-FRET interf inactive | LEDGF integ conf inactive
CC1=NN(c2ccccc2)C(=O)/C1=C\c1cc(C)n(-c2ccccc2)c1C	none
COc1cc(C(=S)N2CCOCC2)ccc1OS(=O)(=O)c1ccc(C)cc1	LEDGF integ inh 20 | IN multimer act inactive | TR-FRET interf inactive | LEDGF integ conf inactive
